The text below walks through data of ChEMBL document CHEMBL1128543, “Computer-aided design and synthesis of 5-substituted tryptamines and their pharmacology at the 5-HT1D receptor: discovery of compounds with potential anti-migraine properties” (J Med Chem, 1995).

The target in test [1] is 5-hydroxytryptamine receptor 1D (Homo sapiens) (UniProt P28221). The test is described as follows: The compound was tested for intrinsic activity against 5-HT1D receptor. As to conditions: Oryctolagus cuniculus. The method in brief:
(§1)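 Rabbit saphenous vein rings (male New Zealand White; 4–5 mm) mounted on tungsten wires in Krebs–Henseleit buffer, pH 7.4, 37 °C, gassed with 95% O2/5% CO2, at 2 g passive force. Pretreated for 30 min with pargyline (500 μM) and phenoxybenzamine (0.3 μM), then washed. Cumulative 5-HT curve, then after 60 min a test agonist curve. Potency is p[A50]; α is test maximum/5-HT maximum; n ≥ 3.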

For test [2], the target named is 5-hydroxytryptamine receptor 2A (Homo sapiens) (UniProt P28223). The conditions noted are these: Oryctolagus cuniculus.
Sequence of 5-hydroxytryptamine receptor 2A (Homo sapiens) (P28223 whole entry): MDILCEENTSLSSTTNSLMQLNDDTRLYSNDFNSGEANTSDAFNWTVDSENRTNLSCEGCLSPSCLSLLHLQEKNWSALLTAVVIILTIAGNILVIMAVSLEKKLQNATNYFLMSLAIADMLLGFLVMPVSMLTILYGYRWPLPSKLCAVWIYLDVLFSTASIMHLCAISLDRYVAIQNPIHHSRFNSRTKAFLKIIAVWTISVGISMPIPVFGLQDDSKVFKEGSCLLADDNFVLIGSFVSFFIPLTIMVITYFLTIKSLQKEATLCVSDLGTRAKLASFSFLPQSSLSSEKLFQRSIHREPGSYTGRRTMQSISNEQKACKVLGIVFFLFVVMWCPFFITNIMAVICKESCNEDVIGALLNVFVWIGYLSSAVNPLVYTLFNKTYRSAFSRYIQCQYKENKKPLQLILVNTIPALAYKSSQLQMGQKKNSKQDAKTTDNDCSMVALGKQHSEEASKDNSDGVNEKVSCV
The target in test [3] is Beta-2 adrenergic receptor (Canis lupus familiaris) (UniProt P54833). Put plainly: Binding affinity towards Beta adrenergic receptor.
Sequence of Beta-2 adrenergic receptor (Canis lupus familiaris) (P54833 whole entry, looked up): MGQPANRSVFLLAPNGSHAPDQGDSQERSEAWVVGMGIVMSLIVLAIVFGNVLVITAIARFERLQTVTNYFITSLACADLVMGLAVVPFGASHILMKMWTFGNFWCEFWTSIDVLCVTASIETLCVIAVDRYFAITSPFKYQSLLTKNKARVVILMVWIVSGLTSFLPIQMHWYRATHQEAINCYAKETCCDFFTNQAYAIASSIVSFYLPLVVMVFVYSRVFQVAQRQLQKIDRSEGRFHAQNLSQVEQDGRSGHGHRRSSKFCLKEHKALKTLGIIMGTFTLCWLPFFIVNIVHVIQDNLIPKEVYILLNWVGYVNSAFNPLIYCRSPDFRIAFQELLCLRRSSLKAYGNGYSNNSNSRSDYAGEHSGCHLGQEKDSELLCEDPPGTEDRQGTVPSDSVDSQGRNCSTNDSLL
Test [4] addresses Adrenergic receptor alpha-1 (Homo sapiens) (UniProt P35348+P25100+P35368). The test is described as follows: Binding affinity against Alpha-1 adrenergic receptor using rabbit saphenous vein assay. As to conditions: Oryctolagus cuniculus, target entry is the homologue from another species. The test is classed as tissue-based.
For test [5], the species on record is Oryctolagus cuniculus. The test is described as follows: Binding affinity against 5-hydroxytryptamine 1 receptor using rabbit saphenous vein assay. It is filed as tissue-based. The method, boiled down: (§2)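 Male New Zealand White rabbit saphenous vein rings (4–5 mm) in Krebs–Henseleit at 37 °C, pH 7.4, gassed with 95% O₂:5% CO₂, under 2 g passive force. Tissues got 30 min pargyline (500 μM) and phenoxybenzamine (0.3 μM), then were washed and checked with 1 μM 5-HT. A cumulative 5-HT curve was followed 60 min later by a test agonist curve. Potency is p[A₅₀]; α is test max/5-HT max; n ≥ 3.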

The target of the next test is D(1A) dopamine receptor (Rattus norvegicus, UniProt P18901). The test is described as follows: Binding affinity against dopamine receptor D1 in rat striatum using [3H]SCH-23390 as radioligand. It is filed as tissue-based. The method, boiled down: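 Displacement of [³H]SCH23390 (0.3 nM, about K_D) from rat striatum homogenate, with test compounds run in duplicate over a wide range. Incubation was 30 min at 27 °C in 50 mM Tris-HCl with 5 mM CaCl₂, 0.1% w/v ascorbate and 10 mM pargyline. Assays were filtered and washed with ice-cold buffer, and bound label was counted by scintillation. Results are pK_i or pIC₅₀, n ≥ 3.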
Sequence of D(1A) dopamine receptor (P18901 whole entry): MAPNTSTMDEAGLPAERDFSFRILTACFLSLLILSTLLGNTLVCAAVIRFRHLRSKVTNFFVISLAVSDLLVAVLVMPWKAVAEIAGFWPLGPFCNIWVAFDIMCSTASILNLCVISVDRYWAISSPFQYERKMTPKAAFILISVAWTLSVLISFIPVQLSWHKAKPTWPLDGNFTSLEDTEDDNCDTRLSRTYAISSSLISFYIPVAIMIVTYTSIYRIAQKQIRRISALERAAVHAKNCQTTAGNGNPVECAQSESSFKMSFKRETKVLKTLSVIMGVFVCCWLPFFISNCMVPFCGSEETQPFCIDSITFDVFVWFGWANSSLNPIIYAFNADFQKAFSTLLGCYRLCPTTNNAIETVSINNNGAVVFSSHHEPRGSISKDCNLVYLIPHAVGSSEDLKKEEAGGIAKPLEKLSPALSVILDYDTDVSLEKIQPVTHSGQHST

Test [6] is filed under the species Oryctolagus cuniculus. The test is described as follows: Binding affinity against 5-hydroxytryptamine 1D receptor using rabbit saphenous vein assay. It is filed as tissue-based. The method, boiled down: as §2
Test [7] deals with T1, 5-hydroxytryptamine receptor 1A (Homo sapiens) (UniProt P08908).
T1 sequence (whole entry): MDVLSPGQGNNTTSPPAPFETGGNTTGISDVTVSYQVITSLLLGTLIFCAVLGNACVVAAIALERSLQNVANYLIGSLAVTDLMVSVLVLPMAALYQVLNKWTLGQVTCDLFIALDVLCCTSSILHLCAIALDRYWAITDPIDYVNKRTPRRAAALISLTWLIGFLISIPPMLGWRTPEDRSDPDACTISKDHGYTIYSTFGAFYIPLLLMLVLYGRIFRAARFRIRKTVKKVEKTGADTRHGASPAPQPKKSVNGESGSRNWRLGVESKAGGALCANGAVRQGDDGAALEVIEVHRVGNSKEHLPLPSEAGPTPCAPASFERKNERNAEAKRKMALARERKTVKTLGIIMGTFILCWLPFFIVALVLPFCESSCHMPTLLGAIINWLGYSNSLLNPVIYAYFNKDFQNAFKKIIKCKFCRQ
The test is described as follows: Binding affinity against 5-hydroxytryptamine 1 receptor using rabbit jugular vein assay in the presence of endothelium. The conditions noted are these: Oryctolagus cuniculus; target entry is the homologue from another species.

Test [8] concerns the target 5-hydroxytryptamine receptor 1D (Homo sapiens) (UniProt P28221). Put plainly: The compound was tested for binding affinity against 5-HT1D receptor. As to conditions: Oryctolagus cuniculus. The method, boiled down: as §1
Test [9] addresses Histamine H1 receptor (Homo sapiens) (UniProt P35367). The test is described as follows: Binding affinity against H1 receptor using rabbit saphenous vein assay. It is filed as tissue-based. As to conditions: Oryctolagus cuniculus, target entry is the homologue from another species.
In test [10] the target is Serotonin 3 (5-HT3) receptor (Homo sapiens) (UniProt P46098+A5X5Y0+O95264+Q70Z44+Q8WXA8). The test is described as follows: Binding affinity against 5-hydroxytryptamine 3 receptor […]. As to conditions: Oryctolagus cuniculus. It is filed as cell-based.
Test [11] has as its target Muscarinic acetylcholine receptor M3 (Homo sapiens) (UniProt P20309). The test is described as follows: Binding affinity against Muscarinic acetylcholine receptor M3 using rabbit saphenous vein assay. As to conditions: Oryctolagus cuniculus, target entry is the homologue from another species. It is filed as tissue-based.
A further test has as its target D(2) dopamine receptor (Rattus norvegicus, UniProt P61169). Put plainly: Binding affinity against Dopamine receptor D2 in rat striatum using [3H]-spiperone as radioligand. It is filed as tissue-based. The method in brief:
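Incubation was 30 min at 27 °C in Tris-HCl 50 mM/CaCl₂ 5 mM/0.1% ascorbate/10 mM pargyline buffer. Bound and free label were separated by filtration and counted by liquid scintillation. pK_i or pIC₅₀ is the mean of n ≥ 3.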

For test [12], the target named is Adrenergic receptor alpha-2 (Homo sapiens) (UniProt P08913+P18825+P18089). As to conditions: Oryctolagus cuniculus; Saphenous vein.
Test [13] has as its target T2, Muscarinic acetylcholine receptor M2 (Homo sapiens) (UniProt P08172).
T2 sequence (whole entry): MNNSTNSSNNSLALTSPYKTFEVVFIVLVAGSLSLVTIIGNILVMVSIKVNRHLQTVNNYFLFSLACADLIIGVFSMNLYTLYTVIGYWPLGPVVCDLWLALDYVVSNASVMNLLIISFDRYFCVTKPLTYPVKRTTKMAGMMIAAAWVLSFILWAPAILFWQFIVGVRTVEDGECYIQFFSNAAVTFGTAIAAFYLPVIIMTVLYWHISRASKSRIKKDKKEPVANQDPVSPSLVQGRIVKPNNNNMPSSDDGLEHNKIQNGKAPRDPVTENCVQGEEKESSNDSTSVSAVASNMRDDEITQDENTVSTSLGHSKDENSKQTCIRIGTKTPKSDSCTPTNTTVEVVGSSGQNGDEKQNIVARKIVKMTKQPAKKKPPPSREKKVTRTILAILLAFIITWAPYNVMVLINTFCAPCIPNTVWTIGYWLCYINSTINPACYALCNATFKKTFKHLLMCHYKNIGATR
Put plainly: Binding affinity against Muscarinic acetylcholine receptor M2 using rabbit saphenous vein assay. It is filed as tissue-based. The conditions noted are these: Oryctolagus cuniculus, target entry is the homologue from another species.

The target in test [14] is Histamine H2 receptor (Homo sapiens) (UniProt P25021). The test is described as follows: Binding affinity against H2 receptor using rabbit saphenous vein assay. The test is classed as tissue-based. The conditions noted are these: Oryctolagus cuniculus, target entry is the homologue from another species.
Sequence of Histamine H2 receptor (Homo sapiens) (P25021 whole entry): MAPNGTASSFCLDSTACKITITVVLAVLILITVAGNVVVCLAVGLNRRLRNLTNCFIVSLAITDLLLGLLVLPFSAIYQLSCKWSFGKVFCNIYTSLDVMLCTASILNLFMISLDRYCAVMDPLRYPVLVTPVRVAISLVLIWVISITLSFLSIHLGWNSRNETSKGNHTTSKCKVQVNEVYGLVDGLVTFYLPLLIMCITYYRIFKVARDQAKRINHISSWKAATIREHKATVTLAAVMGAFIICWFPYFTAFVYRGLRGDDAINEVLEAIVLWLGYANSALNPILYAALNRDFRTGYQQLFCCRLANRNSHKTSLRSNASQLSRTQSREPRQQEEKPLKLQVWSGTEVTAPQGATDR
Test [15] addresses D(2) dopamine receptor (Homo sapiens) (UniProt P14416). Put plainly: Binding affinity against Dopamine receptor D2 using rabbit saphenous vein assay. It is filed as tissue-based. As to conditions: Oryctolagus cuniculus, target entry is the homologue from another species.
Test [16] is filed under the species Oryctolagus cuniculus. The test is described as follows: Binding affinity against 5-hydroxytryptamine 4 receptor using rabbit saphenous vein assay. The test is classed as tissue-based.
The target in test [17] is D(1A) dopamine receptor (Homo sapiens) (UniProt P21728). Put plainly: Binding affinity was evaluated by Dopamine receptor D1 agonism in the calf striatum by displacing SCH 23390. The test is classed as tissue-based. The conditions noted are these: Oryctolagus cuniculus.
Sequence of D(1A) dopamine receptor (Homo sapiens) (P21728 whole entry): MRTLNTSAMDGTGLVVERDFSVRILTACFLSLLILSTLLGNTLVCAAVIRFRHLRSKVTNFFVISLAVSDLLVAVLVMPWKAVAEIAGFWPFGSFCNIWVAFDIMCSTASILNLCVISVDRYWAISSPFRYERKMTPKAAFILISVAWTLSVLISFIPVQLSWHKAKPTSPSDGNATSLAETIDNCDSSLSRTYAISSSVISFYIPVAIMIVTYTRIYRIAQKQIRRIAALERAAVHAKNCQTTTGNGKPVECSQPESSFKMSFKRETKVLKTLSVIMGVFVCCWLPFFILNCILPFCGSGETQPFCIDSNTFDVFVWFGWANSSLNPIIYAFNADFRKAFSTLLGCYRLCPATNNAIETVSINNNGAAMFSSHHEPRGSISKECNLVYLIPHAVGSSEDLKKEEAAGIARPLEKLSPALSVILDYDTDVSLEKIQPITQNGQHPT

What is called Kd is the concentration at which binding is half-saturated.

A value given as a limit tells only on which side of the number the result lay.

Sequence of 5-hydroxytryptamine receptor 1D (Homo sapiens) (P28221 whole entry): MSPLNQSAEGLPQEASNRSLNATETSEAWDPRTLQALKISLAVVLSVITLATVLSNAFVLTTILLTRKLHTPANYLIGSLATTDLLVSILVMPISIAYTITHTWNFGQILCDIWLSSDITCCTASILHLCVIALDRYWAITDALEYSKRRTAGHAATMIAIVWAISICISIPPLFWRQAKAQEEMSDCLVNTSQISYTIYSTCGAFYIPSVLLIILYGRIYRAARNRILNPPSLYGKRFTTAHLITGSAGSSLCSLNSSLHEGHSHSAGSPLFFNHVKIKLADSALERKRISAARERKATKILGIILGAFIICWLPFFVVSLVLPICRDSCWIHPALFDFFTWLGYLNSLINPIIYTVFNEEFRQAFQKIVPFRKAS
Sequence of Histamine H1 receptor (Homo sapiens) (P35367 whole entry): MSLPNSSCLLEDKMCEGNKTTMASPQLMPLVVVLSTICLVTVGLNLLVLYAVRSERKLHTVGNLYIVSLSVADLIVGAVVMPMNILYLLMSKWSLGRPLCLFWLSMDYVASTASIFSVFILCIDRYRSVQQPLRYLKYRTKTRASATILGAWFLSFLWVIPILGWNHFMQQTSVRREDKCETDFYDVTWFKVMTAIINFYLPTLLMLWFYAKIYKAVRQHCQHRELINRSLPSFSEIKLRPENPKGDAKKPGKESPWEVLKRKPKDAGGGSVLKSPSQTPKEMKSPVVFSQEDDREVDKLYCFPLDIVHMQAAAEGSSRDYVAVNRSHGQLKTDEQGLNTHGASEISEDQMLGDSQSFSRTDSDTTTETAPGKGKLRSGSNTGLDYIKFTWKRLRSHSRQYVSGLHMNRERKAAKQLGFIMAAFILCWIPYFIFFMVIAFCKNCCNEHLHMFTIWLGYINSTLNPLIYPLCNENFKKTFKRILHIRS
Sequence of D(2) dopamine receptor (Homo sapiens) (P14416 whole entry): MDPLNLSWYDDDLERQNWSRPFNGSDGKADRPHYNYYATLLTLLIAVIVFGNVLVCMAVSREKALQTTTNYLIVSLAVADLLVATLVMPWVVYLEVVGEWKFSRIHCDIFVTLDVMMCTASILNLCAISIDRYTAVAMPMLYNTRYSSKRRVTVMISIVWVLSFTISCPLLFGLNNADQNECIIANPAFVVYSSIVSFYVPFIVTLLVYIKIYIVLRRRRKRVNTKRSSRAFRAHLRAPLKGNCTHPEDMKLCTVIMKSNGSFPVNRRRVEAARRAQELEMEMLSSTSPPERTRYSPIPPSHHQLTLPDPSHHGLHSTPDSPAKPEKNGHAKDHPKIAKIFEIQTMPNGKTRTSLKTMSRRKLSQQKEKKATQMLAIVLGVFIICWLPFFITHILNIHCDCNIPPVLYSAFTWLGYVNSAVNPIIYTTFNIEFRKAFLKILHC
Sequence of Muscarinic acetylcholine receptor M3 (Homo sapiens) (P20309 whole entry, looked up): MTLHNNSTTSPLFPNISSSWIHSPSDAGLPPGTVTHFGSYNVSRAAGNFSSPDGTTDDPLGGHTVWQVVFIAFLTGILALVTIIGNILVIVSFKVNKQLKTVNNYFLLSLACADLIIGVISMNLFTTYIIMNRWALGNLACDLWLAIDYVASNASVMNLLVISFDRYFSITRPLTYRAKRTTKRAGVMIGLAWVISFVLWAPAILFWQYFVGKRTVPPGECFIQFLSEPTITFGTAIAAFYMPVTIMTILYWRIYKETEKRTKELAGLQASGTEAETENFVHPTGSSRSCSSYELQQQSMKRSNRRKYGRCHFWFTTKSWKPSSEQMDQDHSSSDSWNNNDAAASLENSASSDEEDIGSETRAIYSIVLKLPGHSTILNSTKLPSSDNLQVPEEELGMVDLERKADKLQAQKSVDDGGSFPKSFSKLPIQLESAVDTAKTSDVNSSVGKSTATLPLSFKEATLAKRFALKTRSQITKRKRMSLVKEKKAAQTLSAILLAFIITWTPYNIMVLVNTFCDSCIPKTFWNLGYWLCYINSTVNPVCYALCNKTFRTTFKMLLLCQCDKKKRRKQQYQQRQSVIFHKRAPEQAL
Sequence of D(2) dopamine receptor (P61169 whole entry): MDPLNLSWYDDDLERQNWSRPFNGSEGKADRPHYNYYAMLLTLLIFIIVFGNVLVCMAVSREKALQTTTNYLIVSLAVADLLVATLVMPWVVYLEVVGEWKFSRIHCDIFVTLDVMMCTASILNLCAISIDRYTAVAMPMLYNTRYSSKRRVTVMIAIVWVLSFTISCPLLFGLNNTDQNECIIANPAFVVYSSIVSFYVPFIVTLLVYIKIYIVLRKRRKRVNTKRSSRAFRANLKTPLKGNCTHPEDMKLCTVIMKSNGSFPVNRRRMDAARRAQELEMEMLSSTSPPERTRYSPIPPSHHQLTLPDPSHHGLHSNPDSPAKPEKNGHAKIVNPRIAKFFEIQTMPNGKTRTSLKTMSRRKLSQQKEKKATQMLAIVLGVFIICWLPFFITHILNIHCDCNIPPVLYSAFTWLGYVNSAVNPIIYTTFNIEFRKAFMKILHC

On to `CN(C)CCc1c[nH]c2ccc(C[C@H]3COC(=O)N3)cc12` [ZOLMITRIPTAN], for which the Intrinsic activity in test [1] amounted to 0.77. Further, the p[A50] is 6.6 in [2]; less than 4 in [3]; less than 4 in test [4]; 6.8 in the test listed under Oryctolagus cuniculus [5]; less than 4.5 in the test filed under Oryctolagus cuniculus [6]; 6.45 in [7]. The p[A50] was 6.8 in test [8]; 5.5 in test [9]; less than 4.5 in test [10]; less than 4.5 in test [11]; 4.1 in test [12]; less than 4.5 in test [13]. Further, the p[A50] was less than 4.5 in test [14], less than 4 in test [15], 5.3 in the test filed under Oryctolagus cuniculus [16] and less than 4 in test [17]. The Kd on D(1A) dopamine receptor is 0.3 nM; at D(2) dopamine receptor it was 0.04 nM.
